# An excerpt weighted towards active compounds, which were near 2.2% of everything screened.
# SIAE primary: blocks human sialic acid acetylesterase; Q9HAT2; SIAE FP-Rh probe binding, fluorescence polarization; inhibition, % at 9.66 µM; 370,000 compounds, 0.69% hits;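 active = inhibition above a cutoff: mean of compounds within the control limits plus 3 SD of those, cut at about 17% in these data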;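 note: 0% = plate median of compound wells and 100% = probe without SIAE protein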
# mABHD4 FP: inhibits mouse alpha/beta hydrolase domain 4; 370,000 compounds, 0.54% hits; purified mABHD4, FP-Rh probe fluorescence polarization; AID 720543; inhibition, % at 8.92 µM;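 active = inhibition exceeding the mean over every tested compound plus 3 SD, cut at about 30% in these data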;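 note: 0% = plate median of compound wells and 100% = S159A mutant with DMSO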
# Target sequence (Q8VD66 whole entry, looked up, the tested form may be a part): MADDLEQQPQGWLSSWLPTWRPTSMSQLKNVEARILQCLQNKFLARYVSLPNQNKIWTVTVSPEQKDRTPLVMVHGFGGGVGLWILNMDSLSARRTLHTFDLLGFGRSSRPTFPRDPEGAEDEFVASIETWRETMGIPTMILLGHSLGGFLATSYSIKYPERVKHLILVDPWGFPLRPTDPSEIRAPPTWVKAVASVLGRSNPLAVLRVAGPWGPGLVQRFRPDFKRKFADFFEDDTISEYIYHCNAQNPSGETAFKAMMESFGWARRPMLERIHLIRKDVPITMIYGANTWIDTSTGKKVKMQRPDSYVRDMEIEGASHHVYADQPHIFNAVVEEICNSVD
#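 Assay system: Wild-type mouse ABHD4 protein | Medium: HEPES pH 7.0 buffer, 150 mM NaCl, 0.01% Pluronic F-127 | Incubation: Enzyme–compound pre-incubation 45 min, then probe 60 min, both 25 °C | Technique: Fluorescence polarization with parallel and perpendicular emission, 525/598 nm | Evaluation: % inhibition of FP-Rh probe binding versus controls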
# TDP2 absorb: TDP2 (human) inhibition, absorbance primary screen | O95551 | recombinant TDP2, T5PNP hydrolysis, p-nitrophenol absorbance 415 nm | inhibition, % at 12.8 µM | 370,000 compounds, 0.34% hits;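 active = inhibition above the mean of all tested compounds plus 3 SD, set per campaign, cut at about 25% in these data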;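 note: 0% = DMSO with enzyme and 100% = buffer with substrate but no TDP2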
# Target sequence (O95551 whole entry, looked up): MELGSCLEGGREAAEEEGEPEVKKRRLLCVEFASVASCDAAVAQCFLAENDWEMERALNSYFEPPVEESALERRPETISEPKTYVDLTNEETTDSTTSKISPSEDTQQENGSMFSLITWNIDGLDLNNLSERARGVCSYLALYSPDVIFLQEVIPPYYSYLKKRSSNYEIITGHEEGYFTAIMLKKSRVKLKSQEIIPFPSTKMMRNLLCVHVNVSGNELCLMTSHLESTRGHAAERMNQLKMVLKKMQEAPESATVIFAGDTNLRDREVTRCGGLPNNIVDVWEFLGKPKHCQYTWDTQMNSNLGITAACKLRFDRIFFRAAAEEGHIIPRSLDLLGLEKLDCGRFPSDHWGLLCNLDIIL
#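 Test system: human TDP2 enzyme; Input: 120 nM TDP2 per well; Buffer or medium: Mg2+-containing Tris-HCl buffer, pH 7.5; Reagent: 5 mM T5PNP; Dosing: 12.8 µM single point, 1% DMSO; Incubation: reaction 2 h, 37 °C; Detection: p-Nitrophenol epi absorbance; Read-out: % inhibition relative to enzyme-containing and enzyme-free wells; Replicates: single well per compound.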
# HTRA1 inh: blocks human HTRA1 serine peptidase | recombinant HTRA1, FP-rhodamine activity-based probe, fluorescence polarization | inhibition, % at 5.96 µM | Q92743 | 340,000 compounds, 0.5% hits; in the data active = inhibition above about 36%;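 note: 0% = enzyme with DMSO and 100% = wells lacking enzyme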
# TCR-CD3 inh: human TCR-CD3 binding inhibition; TAMRA-labeled TCR probe fluorescence, biochemical; inhibition, % at 9.4 µM; 360,000 compounds, 0.37% hits;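 note: recombinant mutant TCR 2C K166C tagged with TAMRA read by polarization; 0% = receptor in buffer alone and 100% = receptor with positive control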
# LEDGF integ inh: blocks HIV-1 LEDGF/p75-dependent DNA integration. TR-FRET IN-LEDGF/p75 DNA integration, Eu/Cy5. inhibition, % at 3.7 µM. 370,000 compounds, 0.64% hits;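 active = inhibition above the screen-wide mean plus 3 SD, cut at about 13% in these data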;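 note: signal is the Cy5 over europium emission ratio at 671 and 618 nm; 0% = plate median of compound wells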
# HTRA1 conf: confirmation of human HTRA1 inhibitors. shares compounds with HTRA1 inh. recombinant HTRA1, FP-rhodamine activity-based probe, fluorescence polarization. inhibition, % at 5.96 µM. 1,600 compounds, 66% hits. AID 540248;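 active = mean inhibition over three repeats above a set limit taken from the earlier primary screen, cut at about 37% in these data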;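 note: 0% = HTRA1 with DMSO and 100% = wells lacking HTRA1; inhibitors block probe binding so polarization drops and inhibition rises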
# BSA TAMRA ctr: counter-screen for TCR-CD3 interaction inhibitors: BSA probe. TAMRA-labeled BSA probe fluorescence counterscreen. 1,200 compounds, 10% hits. shares compounds with TCR-CD3 inh. inhibition, % at 9.4 µM; in the data active = inhibition above about 23%;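 note: 0% = buffer low control and 100% = reference high control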
# TCR-CD3 conf: confirmation of human TCR-CD3 interaction inhibitors | AID 652036 | shares compounds with TCR-CD3 inh | TAMRA-labeled TCR probe fluorescence binding assay | inhibition, % at 9.4 µM | 1,200 compounds, 48% hits
# ABHD4 confirm: confirmation of mouse ABHD4 inhibitors; purified mABHD4, FP-Rh probe fluorescence polarization; shares compounds with mABHD4 FP; 1,800 compounds, 55% hits; AID 720658; inhibition, % at 8.92 µM;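 active = mean inhibition across replicates above the hit cutoff set in the primary screen, cut at about 30% in these data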;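 note: 0% = wild-type ABHD4 with DMSO and 100% = catalytically dead S159A mutant with DMSO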
# * = called active by the depositor; nt = not tested or not shown. Cut-off read from the data, not from the text of the source, unless noted: active = inhibition above about 19%; inactive = the rest.
SMILES,SIAE primary,mABHD4 FP,TDP2 absorb,HTRA1 inh,TCR-CD3 inh,LEDGF integ inh,HTRA1 conf,ABHD4 confirm,others
O=C1NC(=Nc2ccccc2Cl)S/C1=C\c1cccc([N+](=O)[O-])c1O,2,53*,1,55*,-8,9,58*,60*,
CC(=O)Nc1ccc(Br)c2ccccc12,-6,0,1,3,-6,-6,nt,nt,
Fc1cccc(Cl)c1C1Nc2cccc3cccc(c23)N1,15,57*,18,50*,14,5,19,48*,
CCC[C@H]1[C@@H](OC(=O)NCCc2ccccc2)CC[C@@]23CCCN2C(=O)CCC[C@@H]13,-3,-2,5,nt,nt,-5,nt,nt,
O=C(CCCN1C(=O)/C(=C/c2cccs2)SC1=S)NNC(=O)c1ccccc1O,-9,8,6,57*,31*,-1,72*,nt,BSA TAMRA ctr=-5;TCR-CD3 conf=31*
COc1ccc(C)cc1N=Nc1ccc(O)c2ncccc12,4,36*,-3,86*,-9,-1,64*,39*,
O=C(O)c1cccc(S(=O)(=O)Nc2ccc(-c3ccccc3)cc2)c1,-6,8,-11,-10,3,2,nt,nt,
Nc1ccc(N=Nc2ccccc2)c2cccnc12,5,30*,-19,43*,8,4,44*,55*,
C=CCOc1c(Cl)cc(CNc2ccc(N(C)C)cc2)cc1OC,11,40*,15,48*,8,12,7,45*,
COc1ccc(CN(CC(=O)NC(C)C)C(=O)CCC(=O)Nc2nccs2)cc1,-2,2,4,13,7,0,nt,nt,
O=C(/C=C/c1ccc(O)c(O)c1)NC(=O)c1ccccc1O,1,57*,-6,65*,24*,2,62*,36*,BSA TAMRA ctr=-18;TCR-CD3 conf=21*
CCCCC(=O)Nc1nc(C)c(-c2csc(Nc3ccccc3OC)n2)s1,-8,-11,0,0,-15,4,nt,nt,
CC(=O)NNC(=O)c1sc(=S)n2c1[nH]c(=O)c1sccc12,-9,20,1,12,29*,-2,nt,nt,BSA TAMRA ctr=-2;TCR-CD3 conf=9
CC(C)C[C@H]1COc2cccc(N3CCCCC3)c2S(=O)(=O)N1,-4,-5,1,nt,-6,2,nt,nt,
COc1cccc(N=Nc2ccc(O)c3ncccc23)c1,8,43*,-20,76*,0,7,67*,48*,
FC(F)(F)c1cccc(N2CCN(C3=Nc4ccccc4Sc4ccccc43)CC2)c1,3,-3,-4,nt,nt,-2,nt,nt,
C=CCNc1ncnc2c1ncn2[C@H]1CN(Cc2ccc3c(c2)OCO3)C[C@@H](CO)O1,-1,2,2,nt,-5,2,nt,nt,
CCC1=NN(C(=O)c2cccc(Br)c2)C(O)(c2ccc(Br)cc2)C1 (configuration not stated),1,-6,4,75*,2,-3,68*,nt,
COc1ccc(C2OC34CCCCC3C(C#N)(C#N)C2(C#N)C(=N)O4)cc1 (configuration not stated),13,34*,14,36*,27*,1,43*,52*,BSA TAMRA ctr=65*;TCR-CD3 conf=44*
Cc1ccc(Nc2nc(-c3ccc(S(=O)(=O)N4CCCC4)cc3)cs2)cc1C,nt,nt,nt,-2,nt,nt,nt,nt,
C=CCN1C[C@H](COC(=O)CSc2ccccc2)Oc2cccc(F)c2S1(=O)=O,-3,1,6,nt,-2,-1,nt,nt,
Cc1cc(C(C)(C)C)c(O)c(C(C)(C)C)c1,3,-8,-5,4,-8,2,nt,nt,
O=[N+]([O-])c1ccc(Sc2cccc[n+]2[O-])c2nonc12,-5,26,0,81*,4,0,101*,nt,
CS(=O)(=O)Nc1ccc(Br)cc1C(=O)c1ccccc1,-3,2,-4,-4,5,0,nt,nt,
O=[N+]([O-])c1cc(-c2ccc(/C=N/c3nc4ccccn4c3-c3ccco3)o2)ccc1Cl,16,46*,-3,37*,4,11,46*,16,
SMILES,SIAE primary,mABHD4 FP,TDP2 absorb,HTRA1 inh,TCR-CD3 inh,LEDGF integ inh,HTRA1 conf,ABHD4 confirm,others
COc1cccc(Nc2nc(C(N)C(C)C)cs2)n1 (configuration not stated),3,-6,-3,nt,-12,1,nt,nt,
CC(C)c1ccc(CNc2ccc(N3CCOCC3)cc2)cc1,15,30*,19,57*,2,11,6,16,
COc1ccc2[nH]c3c4c(ccc3c2c1)C(=O)C=CC4=O,1,56*,24,80*,1,-1,53*,51*,
CCOC(=O)C1=C(COC(=O)CSc2ccc(C)cc2)NC(=O)NC1C (configuration not stated),5,2,12,-5,11,1,nt,nt,
O=C1CCCC2=C1C(c1ccc(O)c(O)c1)Nc1ccc3ccccc3c12 (configuration not stated),9,32*,-10,64*,4,1,72*,26,
CC(=O)N1CCC(=NNC(=O)c2cc3ccccc3cc2O)CC1,8,34*,-8,51*,17,0,24,21,
O=C(N[C@H](C(=O)N1CCC[C@H]1C(=O)NC1CCCC1)C1CCCCC1)c1nccs1,3,-1,0,nt,-2,-4,nt,nt,
CCc1noc(C)c1C(=O)Nc1cccc(S(=O)(=O)N2CCCCCC2)c1,-3,1,20,-9,-1,-1,nt,nt,
O=C(NN=C1CCCCCC1)c1cc2ccccc2cc1O,14,22,10,11,-2,0,nt,nt,
C/C(=N\Nc1nc2c(s1)CCCC2)c1ccc(Cl)cc1,11,32*,-11,54*,2,-1,14,50*,
O=C(NC(=S)Nc1ccccc1O)c1ccccc1Cl,-8,-16,0,-17,23*,-1,nt,nt,BSA TAMRA ctr=-5;TCR-CD3 conf=16
N#CC(c1nc2ccccc2nc1N1CCCC1)S(=O)(=O)c1ccccc1 (configuration not stated),6,6,1,39*,6,2,5,nt,
O=Cc1coc([B-](F)(F)F)c1,5,7,-9,nt,-4,1,nt,nt,
